Screening results from PubChem BioAssay.
Casp6 inh: human caspase-6 inhibitors, primary screen, biochemical, VEID-R110 fluorescence, single point, set 2 | P55212 | purified caspase-6, Z-VEID-R110 cleavage fluorescence | inhibition, % at 12.5 µM | hit rate 0.53% among 350,000 | AID 686996, 2013;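 active = mean inhibition across replicates at least about 35%, with every replicate also reaching that limit, limit read from the data; inconclusive = only one of the two criteria met; inactive = neither criterion met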
XiGFP reactiv: activators of inactive X chromosome reactivation, primary screen, imaging, XiGFP fibroblasts, GFP high-content imaging, set 2; XiGFP mouse fibroblasts, % GFP-positive cells imaging, 3 d; cells co-treated with 5-aza-dC sensitizer; scaled so ellipticine positive control = 100%; activation, % at 7.58 µM; hit rate 0.055% among 360,000;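 active = mean normalized replicate activation at least 10% and every replicate at or above 10%; inconclusive = only one of the two criteria met; inactive = mean below 10% and not all replicates reach 10%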
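System: 68-5-11 XiGFP fibroblast line | Buffer or medium: DMEM containing 5-aza-dC | Compound: Single point | Times: Compounds 3 days, fix/stain 15 min at room temperature | Benchmarks: Positive control ellipticine, 6 µM final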
RAD54 inh: inhibitors of human RAD54 branch migration, primary screen, biochemical, fluorescence, single point | RAD54 Holliday junction branch migration, FAM/BHQ fluorescence | inhibition, % at 10.4 µM | hit rate 0.14% among 360,000 | AID 602329, 2012;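 active = mean normalized replicate activity at least 40 and at least half of replicates scoring 40 or more; inconclusive = only one of the two criteria met; inactive = mean below 40 and under half of replicates reaching 40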;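 note: inhibitors cause a drop in the FAM fluorescence signal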
Target sequence (Q92698 whole entry, looked up): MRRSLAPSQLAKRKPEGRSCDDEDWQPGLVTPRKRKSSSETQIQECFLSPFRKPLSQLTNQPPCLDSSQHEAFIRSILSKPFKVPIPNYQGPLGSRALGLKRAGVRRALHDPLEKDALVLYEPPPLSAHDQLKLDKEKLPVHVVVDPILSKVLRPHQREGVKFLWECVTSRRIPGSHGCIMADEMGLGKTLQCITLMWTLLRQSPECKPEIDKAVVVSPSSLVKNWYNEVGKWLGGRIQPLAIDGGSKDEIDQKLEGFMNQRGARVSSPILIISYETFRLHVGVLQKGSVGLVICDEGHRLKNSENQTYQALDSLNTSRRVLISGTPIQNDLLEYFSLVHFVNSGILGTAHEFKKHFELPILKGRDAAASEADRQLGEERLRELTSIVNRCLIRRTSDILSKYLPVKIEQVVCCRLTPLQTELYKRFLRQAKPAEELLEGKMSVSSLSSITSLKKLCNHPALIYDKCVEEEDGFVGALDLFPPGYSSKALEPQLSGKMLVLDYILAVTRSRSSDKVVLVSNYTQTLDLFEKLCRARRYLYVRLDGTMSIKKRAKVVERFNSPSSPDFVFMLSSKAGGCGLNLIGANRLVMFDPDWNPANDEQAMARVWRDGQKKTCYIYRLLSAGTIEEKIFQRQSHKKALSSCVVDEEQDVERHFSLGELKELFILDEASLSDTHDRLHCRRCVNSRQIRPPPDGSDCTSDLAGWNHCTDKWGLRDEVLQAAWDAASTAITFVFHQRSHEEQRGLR
AF4-AF9 inh: inhibitors of AF4 peptide binding to AF9, primary screen, biochemical, AlphaScreen, biotin-AF4 peptide, FLAG-AF9, single point; Protein AF-9 (Homo sapiens), P42568; inhibition, % at 10 µM; hit rate 0.47% among 350,000;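 active = every replicate reaching a set inhibition limit, whatever the replicate mean, cut at about 25% in these data; inconclusive = mean inhibition reaches that limit but some replicates miss it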
RAD52 inh: RAD52 DNA annealing inhibitors, primary screen, biochemical, FRET, single point, set 2; AID 651710, 2012; hit rate 0.46% among 360,000; recombinant RAD52 DNA annealing, FRET fluorescence; DNA repair protein RAD52 homolog (Homo sapiens), P43351; inhibition, % at 18.7 µM;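 active = every replicate showing at least 50% inhibition; inconclusive = mean inhibition at least 50% but not in every replicate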
S100A4 MyoIIA: inhibitors of S100A4-myosin IIA peptide binding, primary screen, biochemical, fluorescence polarization, TAMRA-MyoIIA peptide; hit rate 0.14% among 360,000; inhibition, % at 10.7 µM;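 active = mean inhibition of at least 70% across replicates, with every replicate also reaching that level; inconclusive = mean inhibition reaches 70% but some replicates fall short; inactive = mean inhibition below 70%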
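Test system – S100A4 monomer (human) · Compound – single-point compound testing · Schedule – 5 min incubation before reading · Probe or stimulus – TAMRA-labelled myosin IIA heavy-chain peptide probe, 5 nM · Benchmarks – neutral control DMSO, positive control TFP · Medium – Calcium-containing HEPES buffer, pH 7.2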
A number is an active result; i = inactive; ? = inconclusive; nt = no result shown; + = active, no number. In the library only some 1.3% were active in any assay of this set; here they are far more common.

SMILES	Casp6 inh	XiGFP reactiv	RAD54 inh	AF4-AF9 inh	RAD52 inh	S100A4 MyoIIA
Cc1cc(/C=C2\C(=O)NC(=O)N(Cc3ccco3)C2=O)c(C)n1-c1ccc(O)cc1	69	i	i	i	i	i
Cc1ccc(OC(=O)N(C)C[C@@H]2OCc3ccccc3-c3c(n(C)c4ccccc34)C(=O)N([C@@H](C)CO)C[C@H]2C)cc1	i	i	nt	i	i	i
CC(C)c1ccc(C(c2c(O)c3ccccc3oc2=O)c2c(O)c3ccccc3oc2=O)cc1	66	i	nt	i	i	i
CCC(CO)NC(=O)C1C=C2c3cccc4[nH]cc(c34)CC2N(C)C1 (stereo not drawn)	48	i	i	?	i	i
COC(=O)[C@H]1[C@H](CO)[C@H]2Cn3c(ccc(-c4ccccc4F)c3=O)[C@@H]1N2Cc1ccccc1	i	i	i	i	i	i
COC(=O)[C@@H]1[C@@H](CO)[C@@H]2Cn3c(ccc(-c4ccccc4F)c3=O)[C@H]1N2Cc1ccncc1	i	i	i	i	107	i
O=C(Cc1ccccc1)N1CC2(C1)[C@@H](c1ccccc1)[C@H](CO)N2Cc1cccc(F)c1	nt	i	nt	nt	nt	nt
O=c1oc2ccccc2c(O)c1C(c1ccc([N+](=O)[O-])cc1)c1c(O)c2ccccc2oc1=O	i	i	i	i	i	i
COC(=O)[C@H]1[C@H](CO)[C@H]2Cn3c(ccc(-c4ccccc4F)c3=O)[C@@H]1N2Cc1ccncc1	i	i	i	i	123	i
CNc1ccc2nc3ccccc3[n+](C)c2c1	95	i	98	i	i	+
Cc1cc(/C=C2\C(=O)NC(=O)N(Cc3ccccc3)C2=O)c(C)n1-c1ccc(Cl)c(C(=O)O)c1	66	i	nt	i	i	i
Cc1ccc(N2C(=O)NC(=O)/C(=C\c3cc(C)n(-c4ccc(C(=O)O)cc4)c3C)C2=O)cc1	i	i	i	i	i	i
CCCN1[C@@H]2Cn3c(ccc(-c4ccc(OC)cc4)c3=O)[C@H]1[C@@H](C(=O)OC)[C@@H]2CO	i	i	i	i	i	i
COc1ccccc1CN1[C@H](CO)[C@H](c2ccccc2)C12CN(C(=O)Cc1ccccc1)C2	i	i	nt	i	i	i
C[n+]1c2ccccc2nc2ccc(NCCO)cc21	83	i	75	i	i	192
C=C1C(=O)O[C@H]2C[C@@H](C)[C@@H]3C=CC(=O)[C@@]3(C)C[C@H]12	74	i	nt	i	i	i
CC(C)NC(=O)N1C[C@@H]2C(c3ccccc3)[C@H](C1)N2CC1CC1 (stereo partly drawn)	nt	i	nt	nt	nt	nt
Cc1ccc(OCCn2cccc2/C=C2/C(=O)NC(=O)N(Cc3ccco3)C2=O)cc1	76	i	nt	i	i	i
CC(=O)NC1=C(N2CC2C)C(=O)C(NC(C)=O)=C(N2CC2C)C1=O (stereo not drawn)	38	i	i	i	i	i
O=C(C(=C1N(Cc2ccc(Cl)nc2)CCN1Cc1ccc(Cl)nc1)[N+](=O)[O-])C(Cl)Cl	36	i	i	i	i	i
CCCN1[C@@H]2c3ccc(-c4ccc(F)cc4)c(=O)n3C[C@H]1[C@H](CO)[C@H]2C(=O)OC	i	i	i	i	57	i
Cc1ccc(/C=C2/C(=O)NC(=O)N(Cc3ccc(F)cc3)C2=O)o1	i	i	nt	i	i	i
CCOC(=O)[C@@H]1[C@@H]2NC(=O)N(C)[C@@]1(C)Oc1ccccc12	i	nt	i	i	i	i
COC(=O)[C@@H]1[C@@H](CO)[C@@H]2Cn3c(ccc(-c4cccnc4)c3=O)[C@H]1N2S(=O)(=O)c1ccccc1F	i	i	i	i	i	i
CC[C@@H](CO)NC(=O)[C@@H]1C=C2c3cccc4c3c(cn4C)C[C@H]2N(C)C1	73	i	64	i	i	i
SMILES	Casp6 inh	XiGFP reactiv	RAD54 inh	AF4-AF9 inh	RAD52 inh	S100A4 MyoIIA
CCOC(=O)C1CCN(/C=C2/C(=O)NC(=O)N(Cc3ccco3)C2=O)CC1	55	nt	i	nt	i	i
CN1CCN(c2ccc([N+](=O)[O-])c(N/N=C3\CN4CCC3CC4)c2)CC1	nt	nt	70	nt	nt	nt
Cn1cccc1/C=C1\C(=O)NC(=O)N(Cc2ccco2)C1=O	nt	i	i	nt	nt	nt
COC(=O)[C@@H]1[C@@H](CO)[C@@H]2Cn3c(ccc(C4=CCCCC4)c3=O)[C@H]1N2C(=O)NC(C)C	i	i	i	i	i	i
N#Cc1cccc(-c2ccc([C@H]3[C@H]4CN(C(=O)Cc5ccccc5)CCCCN4[C@H]3CO)cc2)c1	i	i	i	i	i	i
CC[C@@H](CO)NC(=O)[C@@H]1C=C2c3cccc4[nH]cc(c34)C[C@H]2N(C)C1	62	i	i	?	i	i
C=C1C(=O)O[C@@H]2C[C@@H](C)[C@@H]3C=CC(=O)[C@@]3(C)[C@@H](OC(=O)CC(=O)O[C@H]3[C@@H]4C(=C)C(=O)O[C@@H]4C[C@@H](C)[C@@H]4C=CC(=O)[C@]43C)[C@H]12	i	i	i	i	i	i
CCCC(=O)NC1=C(N2CC2)C(=O)C(NC(=O)CCC)=C(N2CC2)C1=O	i	i	i	i	i	i
[O-]c1ccccc1-[n+]1c(-c2ccccc2)cc(-c2ccccc2)cc1-c1ccccc1	i	i	i	i	61	i
Cc1ccc(/C=C2\C(=O)NC(=O)N(Cc3ccccc3Cl)C2=O)o1	51	i	nt	i	i	i
Cc1cc(/C=C2\C(=O)NC(=O)N(Cc3ccccc3Cl)C2=O)c(C)n1-c1ccc(C(=O)O)cc1	48	i	nt	i	i	i
CCNc1cc(N2CCN(C)CC2)ccc1[N+](=O)[O-]	i	i	i	i	i	i
Cc1ccc(-n2c(C)cc(/C=C3/C(=O)NC(=O)N(Cc4ccco4)C3=O)c2C)cc1	nt	i	i	nt	nt	nt
O=C(Cc1ccccn1)N1CCCCN2[C@H](CO)[C@H](c3ccc(C#Cc4ccccc4)cc3)[C@H]2C1	i	i	i	i	i	i
C=Cc1cc(OC)c2c(c1)c(=O)oc1c2cc(OC)c2c(O)ccc(C3OC(C)C(O)C(C)(O)C3O)c21 (stereo not drawn)	53	i	nt	i	i	i
Cc1cc(/C=C2\C(=O)NC(=O)N(Cc3ccco3)C2=O)c(C)n1-c1ccc(C(=O)O)cc1	71	i	nt	i	i	i
O=C1NC(=O)N(c2ccc(Cl)cc2)C(=O)/C1=C\c1ccc(Sc2nc3ccccc3[nH]2)o1	69	i	nt	i	i	i
